Assay [1] has as its target T1, Alkaline phosphatase, tissue-nonspecific isozyme (Homo sapiens, UniProt P05186).
T1 sequence (P05186 whole entry): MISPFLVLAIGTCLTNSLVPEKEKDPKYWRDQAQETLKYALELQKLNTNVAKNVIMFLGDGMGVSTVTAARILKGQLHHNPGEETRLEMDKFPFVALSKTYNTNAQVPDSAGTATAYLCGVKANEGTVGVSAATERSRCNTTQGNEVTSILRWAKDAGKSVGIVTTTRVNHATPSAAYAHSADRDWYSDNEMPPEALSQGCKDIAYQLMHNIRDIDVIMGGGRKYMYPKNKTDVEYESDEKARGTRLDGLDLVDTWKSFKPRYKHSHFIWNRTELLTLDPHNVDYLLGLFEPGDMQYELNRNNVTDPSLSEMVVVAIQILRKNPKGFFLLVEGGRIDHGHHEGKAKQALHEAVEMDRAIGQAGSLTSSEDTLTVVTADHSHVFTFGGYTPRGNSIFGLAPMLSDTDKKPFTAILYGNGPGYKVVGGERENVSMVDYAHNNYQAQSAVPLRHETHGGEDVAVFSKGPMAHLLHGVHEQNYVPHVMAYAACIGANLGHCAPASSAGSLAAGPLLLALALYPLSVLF
Briefly: Inhibition of TNAP by analogous luminescence assay.

The target of assay [2] is Alkaline phosphatase, germ cell type (Homo sapiens, UniProt P10696). Kind of assay: Inhibition of GCAP by analogous luminescence assay. The procedure, abridged:
(§1)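 GCAP and PLAP IC50s were measured together in dose-response runs on a separate occasion, using enzyme concentrations that differed from those of the main assays.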

A short description of assay [3]: Selectivity ratio of IC50 for IAP to IC50 for PLAP.
A short description of assay [4]: Selectivity ratio of IC50 for TNAP to IC50 for PLAP.
Assay [5] can be described thus: Selectivity ratio of IC50 for GCAP to IC50 for PLAP. In short, it runs like this: as §1
For assay [6], the target named is Intestinal-type alkaline phosphatase (Homo sapiens, UniProt P09923). Briefly: Inhibition of IAP by analogous luminescence assay.

The structures appear in SMILES notation.

Sequence of Alkaline phosphatase, germ cell type (P10696 whole entry): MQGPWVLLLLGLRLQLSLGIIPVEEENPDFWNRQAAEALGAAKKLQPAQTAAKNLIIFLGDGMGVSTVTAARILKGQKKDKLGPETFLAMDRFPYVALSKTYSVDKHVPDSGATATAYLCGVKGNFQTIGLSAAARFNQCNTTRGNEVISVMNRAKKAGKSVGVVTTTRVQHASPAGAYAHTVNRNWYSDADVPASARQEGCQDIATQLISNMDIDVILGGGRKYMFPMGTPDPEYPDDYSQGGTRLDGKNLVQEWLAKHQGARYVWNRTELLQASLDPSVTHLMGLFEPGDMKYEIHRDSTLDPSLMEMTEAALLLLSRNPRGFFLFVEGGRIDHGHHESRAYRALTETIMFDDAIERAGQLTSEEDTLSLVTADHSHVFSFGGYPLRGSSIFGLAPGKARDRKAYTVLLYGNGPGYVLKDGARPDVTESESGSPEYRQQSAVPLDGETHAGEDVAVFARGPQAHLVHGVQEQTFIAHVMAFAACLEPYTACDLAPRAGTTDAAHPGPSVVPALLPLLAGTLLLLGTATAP
Sequence of Intestinal-type alkaline phosphatase (P09923 whole entry): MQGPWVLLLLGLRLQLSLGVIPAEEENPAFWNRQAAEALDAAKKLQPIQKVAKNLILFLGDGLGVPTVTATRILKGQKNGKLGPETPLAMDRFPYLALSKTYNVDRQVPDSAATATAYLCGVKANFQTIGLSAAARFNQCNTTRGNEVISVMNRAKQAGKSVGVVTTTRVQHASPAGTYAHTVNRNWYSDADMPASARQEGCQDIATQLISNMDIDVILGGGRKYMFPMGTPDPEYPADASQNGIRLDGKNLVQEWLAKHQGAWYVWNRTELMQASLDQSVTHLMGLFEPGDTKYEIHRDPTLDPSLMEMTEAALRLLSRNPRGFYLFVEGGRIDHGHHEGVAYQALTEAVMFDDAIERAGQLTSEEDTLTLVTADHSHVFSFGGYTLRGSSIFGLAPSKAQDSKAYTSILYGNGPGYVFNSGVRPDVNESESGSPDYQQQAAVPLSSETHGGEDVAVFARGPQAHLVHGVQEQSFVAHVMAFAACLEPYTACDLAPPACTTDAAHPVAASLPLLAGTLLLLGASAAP

For orientation: IC50 means the concentration that inhibits the measured activity by half. High values mean weaker potency in that assay, low ones greater potency in that assay. In turn, `COc1ccc2c(c1OC)C(=O)OC2CC(=O)c1ccc(O)c(O)c1` (configuration not stated) displayed a half-maximal inhibitory concentration (IC50) in assay [1] of 29.2 µM.
On to `O=C(Cn1cnc2ccccc21)c1ccc(O)c(O)c1`, for which the IC50 in assay [1] amounted to 18 µM; in assay [2] it was 2.7 µM.
`O=C(Cn1ccnc1)c1ccc(O)c(O)c1`: the figures for the Ratio IC50 in assay [3], in assay [4] and in assay [5] were 15, over 32 and 0.6, respectively. The IC50 in assay [1] is over 100 µM; in assay [2] it was 1.2 µM.
For the compound `Cc1cnn(CC(=O)c2ccc(O)c(O)c2)c1`, the Ratio IC50 in assay [3] was determined as 25. Also, the concentration for half-maximal inhibition (IC50) in assay [1] was over 100 µM.
In assay [6], `N[C@@H](Cc1c[nH]c2ccccc12)C(=O)O` [TRYPTOPHAN] yielded an IC50 of over 5 µM.
Regarding `O=C(CNc1nc2ccccc2[nH]1)c1ccc(O)c(O)c1`, the values for the IC50 in assay [1] and in assay [2] were 93.8 µM and 6.2 µM, respectively. For the same compound, the Ratio IC50 in assay [5] came to 0.7.
`N=C(N)NCCCC[C@H](N)C(=O)O` yielded a concentration for half-maximal inhibition (IC50) in assay [6] of over 5 µM.
Consider `Cc1cn(CC(=O)c2ccc(O)c(O)c2)cn1`, for which, in assay [4], the Ratio IC50 was 7. It took 41.1 µM to reach half-maximal inhibition in assay [1] (IC50).
In assay [1], `O=C(Cn1ccnc1-c1ccccc1)c1ccc(O)c(O)c1` had an IC50 of over 100 µM.
Consider `CC(C)C[C@H](N)C(N)=O` [LEUCINE AMIDE], for which the 50% inhibitory concentration (IC50) in assay [6] is over 5 µM.
For `CC(C)NCC(=O)c1ccc(O)c(O)c1`, the IC50 in assay [1] was over 100 µM.
Take `N[C@@H](Cc1ccccc1)C(=O)O` [PHENYLALANINE]: in assay [6], the IC50 is over 5 µM.
In the case of `CCc1nccn1CC(=O)c1ccc(O)c(O)c1`, the Ratio IC50 is over 24 in assay [3], over 27 in assay [4] and 2.1 in assay [5]. In addition, the 50% inhibitory concentration (IC50) is over 100 µM in assay [1], over 100 µM in assay [6] and 1.7 µM in assay [2].
For `c1ccc([C@H]2CN3CCSC3=N2)cc1` [LEVAMISOLE], the 50% inhibitory concentration (IC50) in assay [6] is over 5 µM.
In turn, `O=C(Cn1cnnc1)c1ccc(O)c(O)c1` displayed an IC50 in assay [1] of over 100 µM.
In the case of `Cc1nc(Br)cn1CC(=O)c1ccc(O)c(O)c1`, in assay [4], the Ratio IC50 amounted to 1.7. In assay [1], this compound showed an IC50 of 8.7 µM.
Take `Cn1c(=O)c2[nH]cnc2n(C)c1=O` [THEOPHYLLINE]: the half-maximal inhibitory concentration (IC50) in assay [6] was over 5 µM.
Regarding `O=C(Cn1cnc(Br)c1)c1ccc(O)c(O)c1`, the half-maximal inhibitory concentration (IC50) in assay [1] came to 47.5 µM.
On the same count and under the same terms, the figure for `COc1ccc(-n2nnnc2SCC(=O)c2ccc(O)c(O)c2)cc1` is 8 µM.
Compound `Cc1cc(C)nc(SCC(=O)c2ccc(O)c(O)c2)n1` returned an IC50 in assay [2] of 0.6 µM.
For the compound `CC(C)C[C@H](N)C(=O)O` [LEUCINE], the half-inhibitory concentration (IC50) in assay [6] was over 5 µM.
In assay [1], `Cc1cc2ncn(CC(=O)c3ccc(O)c(O)c3)c2cc1C` came in with an IC50 of over 100 µM.
As to `Cc1nccn1CC(=O)c1ccc(O)c(O)c1`, the half-maximal inhibitory concentration (IC50) in assay [1] stood at 78.3 µM; in assay [2], 30.5 µM.
Turning to `Cc1nc2ccccc2n1CC(=O)c1ccc(O)c(O)c1`, the IC50 in assay [1] was 26.3 µM; in assay [6] it was over 100 µM; in assay [2] it was 9.4 µM.

The record behind these values is ChEMBL document CHEMBL1159036, “Design and synthesis of selective inhibitors of placental alkaline phosphatase” (Bioorg Med Chem, 2010).
